Data reported in ChEMBL document CHEMBL4627284, “Pyrimethamine conjugated histone deacetylase inhibitors: Design, synthesis and evidence for triple negative breast cancer selective cytotoxicity” (Bioorg Med Chem, 2020).
Active and inactive are the calls of the source. The rule behind the calls is not given here.

Legend:
Histone deacetylase 1 [1] = biological target: T1, Histone deacetylase 1 (Homo sapiens, UniProt Q13547); experiment: Inhibition of human recombinant HDAC1 using fluorogenic HDAC substrate preincubated for 30 mins followed by substrate addition and measured after 15 mins by fluorogenic assay
T1 sequence (Q13547 whole entry): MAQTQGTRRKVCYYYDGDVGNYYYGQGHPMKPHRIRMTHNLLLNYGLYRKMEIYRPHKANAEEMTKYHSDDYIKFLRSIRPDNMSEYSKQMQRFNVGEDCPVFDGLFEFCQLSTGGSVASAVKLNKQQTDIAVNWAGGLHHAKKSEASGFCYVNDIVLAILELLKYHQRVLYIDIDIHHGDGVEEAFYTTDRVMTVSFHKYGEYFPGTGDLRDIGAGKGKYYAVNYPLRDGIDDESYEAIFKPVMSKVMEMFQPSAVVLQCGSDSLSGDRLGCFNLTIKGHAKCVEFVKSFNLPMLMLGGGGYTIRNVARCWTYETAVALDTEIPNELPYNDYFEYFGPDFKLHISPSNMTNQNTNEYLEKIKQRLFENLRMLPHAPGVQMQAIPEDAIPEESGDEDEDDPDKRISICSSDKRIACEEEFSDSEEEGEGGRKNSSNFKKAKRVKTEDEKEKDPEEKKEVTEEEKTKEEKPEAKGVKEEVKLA

[2] = biological target: Signal transducer and activator of transcription 3 (Homo sapiens) (UniProt P40763); experiment: Inhibition of STAT3 in human MDA-MB-231 cells assessed as downregulation of Bcl-xL expression after 24 hrs by western blot analysis; type: cell-based
Chain of Signal transducer and activator of transcription 3 (Homo sapiens) (P40763 whole entry): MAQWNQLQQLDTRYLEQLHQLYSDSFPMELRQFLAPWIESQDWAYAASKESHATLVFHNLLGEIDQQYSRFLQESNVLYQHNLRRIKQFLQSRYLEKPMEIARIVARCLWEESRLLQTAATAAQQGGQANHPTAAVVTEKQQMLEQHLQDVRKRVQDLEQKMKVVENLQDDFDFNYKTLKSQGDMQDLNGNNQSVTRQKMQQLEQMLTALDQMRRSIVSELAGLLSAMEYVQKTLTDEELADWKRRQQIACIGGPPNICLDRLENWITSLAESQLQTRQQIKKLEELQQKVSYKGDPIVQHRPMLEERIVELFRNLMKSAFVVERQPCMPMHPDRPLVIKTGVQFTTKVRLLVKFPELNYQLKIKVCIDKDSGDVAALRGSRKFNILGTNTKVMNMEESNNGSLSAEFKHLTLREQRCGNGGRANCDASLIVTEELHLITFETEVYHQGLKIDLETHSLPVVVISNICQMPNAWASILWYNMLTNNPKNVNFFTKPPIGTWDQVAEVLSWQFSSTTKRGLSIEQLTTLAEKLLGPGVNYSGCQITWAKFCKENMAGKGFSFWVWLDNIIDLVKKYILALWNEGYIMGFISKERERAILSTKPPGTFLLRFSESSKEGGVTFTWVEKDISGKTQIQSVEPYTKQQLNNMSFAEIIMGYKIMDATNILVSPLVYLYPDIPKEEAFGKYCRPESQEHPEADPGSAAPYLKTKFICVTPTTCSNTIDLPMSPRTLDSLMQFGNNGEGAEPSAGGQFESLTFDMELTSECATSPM
How it was run: (§1)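 MDA-MB-231 cells, 1*10⁶ per well, were grown in DMEM for 24 h, serum-starved for 24 h, then treated for 24 h from DMSO solutions (final DMSO 0.1%; DMSO control). Cells were lysed in RIPA with protease and phosphatase inhibitors and protein equalized by BCA. 20-40 µg was run on 4-20% gels and transferred to PVDF, which was blocked in 5% BSA. Primary antibodies were applied overnight and secondary for 1 h, and band intensities were quantified by infrared imaging.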

MDA-MB-231 [3] = experiment: Cell cycle arrest in human MDA-MB-231 cells assessed as accumulation of cells at G2 phase at 25 uM incubated for 48 hrs RNase/PI staining based flow cytometry assay (reference value: 17.4 %); type: functional
How it was run: (§2)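 MDA-MB-231 cells, 5*10⁶ per 10 cm plate, were grown in DMEM for 24 h and then dosed for 48 h from DMSO stocks (final DMSO 0.1%; DMSO as control). Cells were trypsinized, washed twice in cold PBS and fixed in 70% ethanol overnight at -20°C. They were treated with 200 ug/mL RNase for 30 min, stained with 50 ug/mL PI at RT for 30 min, and DNA content was read by flow cytometry.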

MDA-MB-231 [4] = experiment: Cell cycle arrest in human MDA-MB-231 cells assessed as accumulation of cells at G2 phase at 12.5 uM incubated for 48 hrs by flow cytometry (reference value: […] %)
MDA-MB-231 [5] = experiment: Cell cycle arrest in human MDA-MB-231 cells assessed as accumulation of cells at G2 phase at 12.5 uM incubated for 48 hrs RNase/PI staining based flow cytometry assay (reference value: 17.4 %); type: functional; how it was run: as §2
[6] = biological target: Signal transducer and activator of transcription 3 (Homo sapiens) (UniProt P40763); experiment: Inhibition of STAT3 in human MDA-MB-231 cells assessed as slight downregulation of Bcl-2 expression at 5 to 25 uM after 24 hrs by western blot analysis; type: cell-based; how it was run: as §1
[7] = biological target: Signal transducer and activator of transcription 3 (Homo sapiens) (UniProt P40763); experiment: Inhibition of STAT3 in human MDA-MB-231 cells assessed as effect on pSTAT3 expression at 5 to 25 uM after 24 hrs by western blot analysis; type: cell-based; how it was run: as §1
[8] = biological target: T2, Protein deacetylase HDAC6 (Homo sapiens) (UniProt Q9UBN7); experiment: Inhibition of HDAC6 in human MDA-MB-231 cells assessed as accumulation of acetylated tubulin at 12.5 to 50 uM by western blot analysis; type: cell-based
T2 sequence (whole entry): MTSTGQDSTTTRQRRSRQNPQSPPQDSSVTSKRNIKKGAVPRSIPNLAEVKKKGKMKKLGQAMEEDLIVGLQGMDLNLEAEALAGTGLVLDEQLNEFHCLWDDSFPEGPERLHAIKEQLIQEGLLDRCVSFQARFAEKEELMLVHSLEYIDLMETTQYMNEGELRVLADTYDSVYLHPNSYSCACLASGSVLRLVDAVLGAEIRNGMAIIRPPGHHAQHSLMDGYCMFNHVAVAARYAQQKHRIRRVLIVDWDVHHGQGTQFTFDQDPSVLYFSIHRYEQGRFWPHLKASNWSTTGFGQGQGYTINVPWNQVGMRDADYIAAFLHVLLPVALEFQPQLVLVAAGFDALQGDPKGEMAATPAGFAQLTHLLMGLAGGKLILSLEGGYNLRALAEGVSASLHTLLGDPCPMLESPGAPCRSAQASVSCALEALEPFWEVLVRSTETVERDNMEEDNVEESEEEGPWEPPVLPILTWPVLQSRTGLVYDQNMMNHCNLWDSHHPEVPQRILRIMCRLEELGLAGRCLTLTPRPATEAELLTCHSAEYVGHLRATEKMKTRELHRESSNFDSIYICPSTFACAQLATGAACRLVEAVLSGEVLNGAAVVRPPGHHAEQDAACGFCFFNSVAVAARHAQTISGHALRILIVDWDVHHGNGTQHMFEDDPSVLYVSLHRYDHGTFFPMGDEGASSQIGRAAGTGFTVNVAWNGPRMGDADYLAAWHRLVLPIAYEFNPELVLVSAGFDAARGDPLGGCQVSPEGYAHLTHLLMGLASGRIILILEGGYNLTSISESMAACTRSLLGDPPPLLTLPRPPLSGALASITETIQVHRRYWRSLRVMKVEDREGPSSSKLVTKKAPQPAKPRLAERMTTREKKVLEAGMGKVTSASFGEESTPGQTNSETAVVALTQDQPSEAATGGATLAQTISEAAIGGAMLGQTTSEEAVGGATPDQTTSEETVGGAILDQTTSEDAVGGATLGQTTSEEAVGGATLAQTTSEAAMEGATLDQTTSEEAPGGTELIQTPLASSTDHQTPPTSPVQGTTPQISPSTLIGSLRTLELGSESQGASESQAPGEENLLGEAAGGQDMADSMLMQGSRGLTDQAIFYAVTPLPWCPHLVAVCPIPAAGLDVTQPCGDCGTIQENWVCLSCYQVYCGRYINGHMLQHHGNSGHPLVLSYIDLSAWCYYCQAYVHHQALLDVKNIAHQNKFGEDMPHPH
How it was run: (§3)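 MDA-MB-231 cells were grown in DMEM for 24 h, serum-starved for 24 h, then treated for 4 h (DMSO control). Lysates were made in RIPA with protease and phosphatase inhibitors and normalized by BCA. 20-40 µg was run on 4-20% gels and transferred to PVDF, which was blocked in 5% BSA. Membranes were probed overnight for acetyl-α-tubulin or acetyl-H4, then with secondary for 1 h, and bands were quantified by infrared imaging.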

MCF7 = experiment: cells; type: functional, cell-based; conditions: Homo sapiens, MCF7, 72 h
[9] = biological target: Signal transducer and activator of transcription 3 (Homo sapiens) (UniProt P40763); experiment: Inhibition of STAT3 in human MDA-MB-231 cells assessed as downregulation of cyclinD1 expression at 2.5 to 5 uM after 24 hrs by western blot analysis; type: cell-based; how it was run: as §1
A549 = experiment: cells; type: functional, cell-based; conditions: Homo sapiens, A549, 72 h
Histone deacetylase 1 [10] = biological target: T1, Histone deacetylase 1; experiment: Inhibition of HDAC1 in human MDA-MB-231 cells assessed as accumulation of acetylated H4 at 12.5 to 50 uM by western blot analysis; type: cell-based; how it was run: as §3
MDA-MB-231 [11] = experiment: Cell cycle arrest in human MDA-MB-231 cells assessed as accumulation of cells at S phase at 12.5 uM incubated for 48 hrs RNase/PI staining based flow cytometry assay (reference value: […] %); type: functional; how it was run: as §2
[12] = biological target: T3, Protein deacetylase HDAC6 (Homo sapiens, UniProt Q9UBN7); experiment: Inhibition of human recombinant HDAC6 using fluorogenic HDAC substrate 3 preincubated for 30 mins followed by substrate addition and measured after 15 mins by fluorogenic assay
T3 sequence (Q9UBN7 whole entry): T2 sequence (whole entry)

MDA-MB-231 [13] = experiment: Cell cycle arrest in human MDA-MB-231 cells assessed as accumulation of cells at G1 phase at 25 uM incubated for 48 hrs RNase/PI staining based flow cytometry assay (reference value: 64.3 %); type: functional; how it was run: as §2
MDA-MB-231 [14] = experiment: cells; type: functional, cell-based; conditions: Homo sapiens, MDA-MB-231, 72 h
MDA-MB-231 [15] = experiment: Cell cycle arrest in human MDA-MB-231 cells assessed as accumulation of cells at S phase at 25 uM incubated for 48 hrs RNase/PI staining based flow cytometry assay (reference value: 11.5 %); type: functional; how it was run: as §2
[16] = biological target: Signal transducer and activator of transcription 3 (Homo sapiens) (UniProt P40763); experiment: Inhibition of STAT3 in human MDA-MB-231 cells assessed as upregulation of p-p38 expression after 24 hrs by western blot analysis; type: cell-based; how it was run: as §1
Histone deacetylase 8 = biological target: T4, Histone deacetylase 8 (Homo sapiens, UniProt Q9BY41); experiment: Inhibition of human recombinant HDAC8 using fluorogenic HDAC substrate class 2A preincubated for 30 mins followed by substrate addition and measured after 15 mins by fluorogenic assay
T4 sequence (Q9BY41 whole entry): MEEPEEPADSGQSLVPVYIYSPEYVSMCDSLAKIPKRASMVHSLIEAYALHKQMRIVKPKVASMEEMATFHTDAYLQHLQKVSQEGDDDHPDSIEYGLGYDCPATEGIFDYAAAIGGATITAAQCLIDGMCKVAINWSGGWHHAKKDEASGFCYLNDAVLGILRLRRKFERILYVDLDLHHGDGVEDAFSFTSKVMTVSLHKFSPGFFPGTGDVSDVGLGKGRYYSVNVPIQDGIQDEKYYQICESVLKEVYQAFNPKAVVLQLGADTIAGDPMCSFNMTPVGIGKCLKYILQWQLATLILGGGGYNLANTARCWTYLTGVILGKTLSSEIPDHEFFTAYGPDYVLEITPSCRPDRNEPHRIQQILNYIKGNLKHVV

Vero = experiment: cells; conditions: Chlorocebus sabaeus, 72 h
MDA-MB-231 [17] = experiment: Cell cycle arrest in human MDA-MB-231 cells assessed as accumulation of cells at G2 phase at 15 uM incubated for 48 hrs RNase/PI staining based flow cytometry assay; type: functional; how it was run: as §2

SMILES	IC50 (Histone deacetylase 1 [1])	IC50 (MCF7)	IC50 (A549)	IC50 [12]	IC50 (MDA-MB-231 [14])	IC50 (Histone deacetylase 8)	IC50 (Vero)	further results
CCc1nc(N)nc(N)c1-c1ccc(-c2cn(CCCCCCCC(=O)NO)nn2)cc1	0.21 µM	83.3 µM	88.5 µM	0.021 µM	21.4 µM	–	–	inhibition [2]: Dose-dependent effect; Activity (MDA-MB-231 [3]): 70.6%; Activity (MDA-MB-231 [4]): 24%; Activity (MDA-MB-231 [5]): 66.8%; inhibition [6]: Active; inhibition [7]: inactive; inhibition [8]: Active; inhibition [9]: Active; inhibition (Histone deacetylase 1 [10]): Active; Activity (MDA-MB-231 [11]): 5.17%; Activity (MDA-MB-231 [13]): 22.1%; Activity (MDA-MB-231 [15]): 1.63%; inhibition [16]: Dose-dependent effect
CCc1nc(N)nc(N)c1-c1ccc(-c2cn(CCCCCCC(=O)NO)nn2)cc1	0.045 µM	57.3 µM	65.5 µM	0.017 µM	12.2 µM	0.78 µM	40.2 µM	Activity (MDA-MB-231 [17]): Active
CCc1nc(N)nc(N)c1-c1ccc(-c2cn(CCCCCC(=O)NO)nn2)cc1	0.26 µM	–	–	0.046 µM	38.4 µM	2.8 µM	–	–
CCOC(=O)CCCCCCCn1cc(-c2ccc(-c3c(N)nc(N)nc3CC)cc2)nn1	–	96.6 µM	114 µM	–	94.9 µM	–	113 µM	–
